Laboratory results taken from article PMC3169012 (European journal of pharmacology, 2011).
“Also recorded” adds a separate entry of the source. Positions of bridges follow the written chain, without caps; N, C: chain ends. No end group written: not given here.

Experiments:
[1] = tested on: peripheral blood CD34^+ cell-derived mast cells; conditions: ref Fukuoka et al., 2008, Lappalainen et al., 2007, Oskeritzian et al., 2005, Venkatesha et al., Woolhiser et al., 2004; cited from earlier work
HMC-1 cells [2] = conditions: ref Ahamed et al., 2004, Ali et al., 2000; cited from earlier work
HA-tagged human MrgX1 = experiment: Degranulation of RBL-2H3 cells stably expressing MrgX1; type: cell-based; conditions: RBL-2H3 expressing MrgX1; for degranulation: peptides 1 µM, compound 48/80 100 ng/ml or antigen DNP-BSA 30 ng/ml, 30 min, representative of 3 experiments
[3] = tested on: rat basophilic leukemia, RBL-2H3 cells; conditions: ref Erdei et al., 2004, Soruri et al., 2008; cited from earlier work
LAD2 mast cells [4] = experiment: Degranulation; type: cell-based, human; conditions: 30 min, β-hexosaminidase release; for degranulation: different concentrations, 3 – 4 experiments
Outline: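 LAD2 cells, kept in StemPro-34 with 100 ng/ml SCF, were seeded at 5 × 10^3 per well overnight with human IgE (1 µg/ml). After washing, they were exposed for 30 min to graded test-compound concentrations in buffer with 0.1% BSA. Released β-hexosaminidase was assayed with 1 mM p-nitrophenyl-N-acetyl-β-D-glucosamine (1.5 h, 37°C), stopped with 0.1 M Na2CO3/NaHCO3, and read at A405. Values are percent of the 0.1% Triton X-100 lysate total, mean ± S.E.M of 3–4 experiments.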

mast cell = conditions: ref Hartmann et al., 1997; Nilsson et al., 1996; cited from earlier work
[5] = tested on: bone marrow-derived mast cells; conditions: ref Erdei et al., 2004, Soruri et al., 2008; cited from earlier work
LAD2 mast cells [6] = experiment: Ca^2+ mobilization in LAD2 mast cells; type: cell-based, human; conditions: indo-1 AM, C3a 10 nM, E7 1 µM, representative of 3 experiments; for intracellular Ca^2+ mobilization: 355/410 nm, E7S 1 µM, compound 48/80 1 µg/ml
Outline: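 LAD2 cells were kept in StemPro-34 with supplements, 2 mM L-glutamine, penicillin, streptomycin and 100 ng/ml SCF, hemi-depleted weekly. Cells at 0.2 × 10^6/ml were loaded with 1 µM indo-1 AM plus 1 µM pluronic F-127 for 30 min at room temperature, washed and resuspended in HEPES-buffered saline. C3a (10 nM) or test peptide (1 µM) was added at marked times. Fluorescence was read at excitation 355 nm and emission 410 nm.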

HA-tagged human MrgX2 = experiment: Degranulation of RBL-2H3 cells stably expressing MrgX2; type: cell-based; conditions: RBL-2H3 expressing MrgX2; for degranulation: peptides 1 µM, compound 48/80 100 ng/ml or antigen DNP-BSA 30 ng/ml, 30 min, representative of 3 experiments
Outline: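 RBL-2H3 cells were nucleofected with HA-tagged receptor plasmid, selected in G418 (1mg/ml) and sorted by anti-HA staining for equivalent expression. 5 × 10^4 cells were primed overnight with mouse anti-DNP IgE (1 µg/ml), washed and stimulated 30 min in 0.1% BSA buffer. Supernatant β-hexosaminidase was read with 1 mM p-nitrophenyl-N-acetyl-β-D-glucosamine (1.5 h, 37°C), stopped with carbonate buffer, A405, as percent of Triton X-100 lysate total.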

HMC-1 cells [7] = experiment: Ca^2+ mobilization in HMC-1 cells; type: cell-based, human; conditions: representative of 3 experiments; for intracellular Ca^2+ mobilization: indo-1 AM, 355/410 nm, C3a 10 nM, E7 1 µM, E7S 1 µM, compound 48/80 1 µg/ml
Outline: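 HMC-1 cells were grown in IMDM with 10% FCS, 2 mM L-glutamine, penicillin and streptomycin. Cells at 1 × 10^6/ml were loaded with 1 µM indo-1 AM plus 1 µM pluronic F-127 for 30 min at room temperature, then washed and resuspended in HEPES-buffered saline. Stimuli were added sequentially at marked times: C3a 10 nM, test peptide 1 µM, test secretagogue 1 µg/ml. Fluorescence was read at excitation 355 nm and emission 410 nm.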

[8] = tested on: CD34^+-derived human mast cells; experiment: Degranulation; type: cell-based; conditions: 30 min, E7 or E7S 1 µM, 3 – 4 experiments
Outline: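 Primary mast cells were grown 7–10 weeks from human CD34+ progenitors in StemPro-34 with SCF and IL-6 (100 ng/ml each), plus IL-3 (30 ng/ml) in the first week only. Cells (5 × 10^3 per well) were primed overnight with human IgE (1 µg/ml), washed, and stimulated 30 min in 0.1% BSA buffer with test peptides at 100 nM or 1 µM. β-Hexosaminidase release was measured at 405 nm and expressed as percent of lysate total, mean ± S.E.M of 3–4 experiments.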

guinea pig skin = conditions: ref Ember et al., 1991; cited from earlier work
C3a receptor [9] = conditions: versus C3a receptor agonist peptide (C3aP), ref Ember et al., 1991; cited from earlier work
guinea pig platelet = conditions: ref Ember et al., 1991; cited from earlier work
C3a receptor [10] = conditions: guinea pig ileum, C3a versus C5a; ref Ember et al., 1991; cited from earlier work
MrgX1 = conditions: ref Lembo et al., 2002; Robas et al., 2003; cited from earlier work
MrgX2 [11] = conditions: 2003, cited from earlier work; for structural requirement for MrgX2 activation: ref Robas et al.
[12] = tested on: mock transfected RBL-2H3 cells; experiment: Degranulation of mock transfected RBL-2H3 cells; type: cell-based, rat; conditions: C3a 100 nM, peptides 1 µM, compound 48/80 100 ng/ml or antigen DNP-BSA 30 ng/ml, 30 min, representative of 3 experiments
Outline: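 Rat RBL-2H3 cells, grown in DMEM with 10% FBS and mock-transfected, were seeded at 5 × 10^4 per well and sensitised with anti-DNP IgE (1 µg/ml, 16 h). After washing, they were challenged 30 min in 0.1% BSA buffer with test agents or DNP-BSA antigen. Supernatant β-hexosaminidase was assayed with 1 mM p-nitrophenyl-N-acetyl-β-D-glucosamine (1.5 h, 37°C) at A405, relative to a 0.1% Triton X-100 lysate. Data are representative of 3 experiments.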

C5a receptor = conditions: ref Subramanian, 2011; cited from earlier work
MrgX2 [13] = conditions: requires tryptophan and a positively charged residue; ref Subramanian, 2011; cited from earlier work
[14] = ref Lu et al., 1984; cited from earlier work

For “C3a: purified human anaphylatoxin C3a, from Complement Technology”, the degranulation [1] is given as “induces degranulation”, the “Ca^2+ mobilization” value (HMC-1 cells [2]) is given as “responds to C3a for a transient Ca^2+ mobilization” and the “degranulation by C3a” value (HA-tagged human MrgX1; C3a (1 µM) in text) is given as “did not activate RBL-2H3 cells expressing MrgX1 or MrgX2; also recorded: at concentrations up to 1 µM did not induce degranulation in cells expressing either human MrgX1 or MrgX2”. For the same substance, the degranulation [3] was “does not induce degranulation”, the degranulation (LAD2 mast cells [4]) was “induced Ca^2+ mobilization and degranulation in a differentiated human mast cell line, LAD2; also recorded: induced a dose-dependent degranulation of LAD2 mast cells” and the “mast cell chemoattractant activity” value (mast cell) was “one of the most potent mast cell chemoattractants known”. The degranulation [5] was “does not induce degranulation”, the “intracellular Ca^2+ mobilization” value (LAD2 mast cells [6]) was “induced Ca^2+ mobilization; also recorded: induced rapid Ca^2+ responses in LAD2 cells which peaked within seconds after stimulation” and the “duration/magnitude of Ca^2+ response, C3a versus E7” value (LAD2 mast cells [6]) was “markedly reduced”. For the same substance, the “degranulation by C3a” value (HA-tagged human MrgX2; C3a (1 µM) in text) was “did not activate RBL-2H3 cells expressing MrgX1 or MrgX2; also recorded: at concentrations up to 1 µM did not induce degranulation in cells expressing either human MrgX1 or MrgX2”, the “Ca^2+ response to C3a added after E7S or compound 48/80” value (HMC-1 cells [7]; C3a 10 nM as second stimulus) was “fully responsive to C3a” and the “intracellular Ca^2+ mobilization” value (HMC-1 cells [7]) was “caused Ca^2+ mobilization in an immature mast cell line, HMC-1; also recorded: induced Ca^2+ mobilization of similar magnitude and duration in HMC-1 cells”.
For LRAGSRYKKWALKWG [E7S], the degranulation (LAD2 mast cells [4]) was “also induced mast cell degranulation in a dose-dependent manner”, the “intracellular Ca^2+ mobilization” value (LAD2 mast cells [6]) was “induced robust and sustained Ca^2+ responses in LAD2 mast cells” and the “degranulation of primary mast cells” value [8] was “these peptides induced degranulation in primary mast cells”. For the same substance, the degranulation (HA-tagged human MrgX2) was “responded to CST, E7, E7S and compound 48/80” and the “intracellular Ca^2+ mobilization” value (HMC-1 cells [7]) was “did not initiate Ca^2+ responses in this cell line”.
In the case of WWGKKYRASKLGLAR [E7], the “concentrations required to induce vascular permeability compared to C3aP” value (guinea pig skin) is given as “much lower concentrations of E7 were required to induce vascular permeability in guinea pig skin”, the “potency for mast cell degranulation compared with C3a” value (LAD2 mast cells [4]) is given as “its potency for mast cell degranulation was lower than that of C3a” and the degranulation (LAD2 mast cells [4]) is given as “induced Ca^2+ mobilization and degranulation in a differentiated human mast cell line, LAD2; also recorded: induced a dose-dependent increase in degranulation in LAD2 mast cells”. The “potency relative to C3aP in guinea pigs” value (C3a receptor [9]) was 12 –15 fold, the “intracellular Ca^2+ mobilization” value (LAD2 mast cells [6]) was “induced Ca^2+ mobilization; also recorded: induced rapid Ca^2+ responses in LAD2 cells which peaked within seconds after stimulation” and the “duration/magnitude of Ca^2+ response, C3a versus E7” value (LAD2 mast cells [6]) was “prominent and sustained response”. For the same substance, the “increase in guinea pig platelet aggregation activity compared to C3aP” value (guinea pig platelet) was ~ 1500%, the “degranulation of primary mast cells” value [8] was “these peptides induced degranulation in primary mast cells” and the “cross-desensitization of ileum contraction” value (C3a receptor [10]) was “cross-desensitized the ability of C3a but not C5a to induce guinea pig ileum contraction”. The degranulation (HA-tagged human MrgX2) was “activated RBL-2H3 cells expressing MrgX2; also recorded: responded to CST, E7, E7S and compound 48/80” and the “intracellular Ca^2+ mobilization” value (HMC-1 cells [7]) was “caused Ca^2+ mobilization in an immature mast cell line, HMC-1; also recorded: induced Ca^2+ mobilization of similar magnitude and duration in HMC-1 cells”.
In the case of “Tyr-Gly-Gly-Phe-Met-Arg-Arg-Val-Gly-Arg-Pro-Glu-Trp-Trp-Met-Asp-Tyr-Gln-Lys-Arg-Tyr-Gly [BAM-22P, Bovine Adrenal Medulla Docosapeptide]”, the degranulation (HA-tagged human MrgX1) is listed as “responded only to BAM-22P and compound 48/80 for degranulation” and the “ligand of MrgX1” value (MrgX1) is listed as “Ligands for MrgX1 and MrgX2 have been identified”.
For “Pro-[Cys-Lys-Asn-Phe-Phe-Trp-Lys-Thr-Phe-Ser-Ser-Cys]-Lys (disulfide) (PCKNFFWKTFSSCK; disulfide 2-13) [CST, Cortistatin-14]”, the “ligand of MrgX2” value (MrgX2 [11]; ref Lembo et al., 2002, Robas et al.) is given as “Ligands for MrgX1 and MrgX2 have been identified”, the “structural requirement for MrgX2 activation” value (MrgX2 [11]) is given as “both the N-terminal proline and the C-terminal lysine are required for MrgX2 activation” and the degranulation (HA-tagged human MrgX2) is given as “responded to CST, E7, E7S and compound 48/80”.
For “antigen: antigen (DNP-BSA, 30 ng/ml) on anti-DNP specific IgE-primed cells”, the degranulation (HA-tagged human MrgX1) was “responded to antigen for degranulation”, the degranulation [12] was “responded to antigen for degranulation” and the degranulation (HA-tagged human MrgX2) was “responded to antigen for degranulation”.
For PMX-53, the C5a receptor antagonism (C5a receptor) is given as “potent C5a receptor antagonist” and the “activation of human mast cells via MrgX2” value (MrgX2 [13]) is given as “activates human mast cells via MrgX2”.
For cortistatin-17 [CST-17], the “structural requirement for MrgX2 activation” value (MrgX2 [11]) is listed as “both the N-terminal proline and the C-terminal lysine are required for MrgX2 activation”.
In the case of NYITELRRQHARASHLGLAR [C3aP], the “biological potency compared with natural C3a” value [14] is listed as “expresses biological potency equal to natural C3a”, the degranulation (LAD2 mast cells [4]) is listed as “as with LAD2 cells, these peptides induced degranulation” and the “degranulation of primary mast cells” value [8] is listed as “these peptides induced degranulation in primary mast cells”.
